Measurements reported in ChEMBL document CHEMBL4311965, “Antimicrobial activity of amphipathic α,α-disubstituted β-amino amide derivatives against ESBL - CARBA producing multi-resistant bacteria; effect of halogenation, lipophilicity and cationic character” (Eur J Med Chem, 2019).
Converted amounts (≈) assume the structure as drawn.

Legend:
Staphylococcus aureus [1] = experiment: Antibacterial activity against multidrug-resistant Staphylococcus aureus N315 cultured in MHB medium assessed as reduction in bacterial growth incubated for 24 hrs by microdilution susceptibility test; assay type: functional; settings: N315, 24 h
Procedure, shortened: (§1)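 Broth microdilution per CLSI M07-A9 (modified). Working solutions made from concentrated DMSO stocks kept at r.t., diluted in double-distilled water, final DMSO <1%. Inoculum 1–1.2 x 10⁶ cells/mL in Mueller-Hinton broth, mixed 1:1 with compound. 37 °C, 24 h, four parallels. Read as OD₆₀₀. Where precipitation left residual OD, the point of major OD decrease was taken as the inhibitory concentration.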

Staphylococcus aureus [2] = experiment: Antibacterial activity against Staphylococcus aureus ATCC 9144 cultured in MHB medium assessed as no bacterial growth incubated at 37 degC for 24 hrs by microdilution susceptibility test; assay type: functional; settings: ATCC 9144, 24 h
Procedure, shortened: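 Broth microdilution per CLSI M07-A9 with modifications. Inoculum about 2.5–3 x 10⁴ cells/mL in Mueller-Hinton broth, mixed 1:1 with test derivative. DMSO stocks diluted in double-distilled water, final DMSO <1%. Incubation 24 h at 37 °C (20 °C for C. glutamicum). Growth and sterility controls included; oxytetracycline reference.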

HepG2 = experiment: Cytotoxicity against human HepG2 cells assessed as reduction in cell viability incubated for 4 hrs by CellTiter 96 Aqueous One Solution Reagent based assay; settings: HepG2, 4 h
Procedure, shortened: (§2)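 HepG2 and MRC-5 cells seeded at 35 000 and 15 000 cells/well respectively, then held overnight at 37 °C, 5% CO₂. Compounds in serum-free MEM Earle's applied for 4 h. MTS reagent (CellTiter 96 AQueous One) added for a further 1 h, absorbance read at 485 nm. Survival expressed relative to medium (negative) and Triton X-100 (positive) controls.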

Escherichia coli [3] = experiment: Antibacterial activity against multidrug-resistant Escherichia coli 50857972 producing imipenem-type carbapenemase-26 cultured in MHB medium assessed as reduction in bacterial growth incubated for 24 hrs by microdilution susceptibility test; assay type: functional; settings: Escherichia coli, 50857972, 24 h; procedure, shortened: as §1
Klebsiella pneumoniae [4] = experiment: Antibacterial activity against multidrug-resistant Klebsiella pneumoniae K47-25 producing carbapenemase-2 cultured in MHB medium assessed as reduction in bacterial growth incubated for 24 hrs by microdilution susceptibility test; assay type: functional; settings: K47-25, 24 h; procedure, shortened: as §1
Staphylococcus aureus [5] = experiment: Antibacterial activity against multidrug-resistant Staphylococcus aureus WIS cultured in MHB medium assessed as reduction in bacterial growth incubated for 24 hrs by microdilution susceptibility test; assay type: functional; procedure, shortened: as §1
Acinetobacter baumannii [6] = experiment: Antibacterial activity against multidrug-resistant Acinetobacter baumannii K47-42 producing oxcillinase-23 cultured in MHB medium assessed as reduction in bacterial growth incubated for 24 hrs by microdilution susceptibility test; assay type: functional; settings: K47-42, 24 h; procedure, shortened: as §1
Klebsiella pneumoniae [7] = experiment: Antibacterial activity against multidrug-resistant Klebsiella pneumoniae 50667959 producing Verona integron encoded metallo beta-lactamse-1 cultured in MHB medium assessed as reduction in bacterial growth incubated for 24 hrs by microdilution susceptibility test; assay type: functional; settings: Klebsiella pneumoniae, 50667959, 24 h; procedure, shortened: as §1
[8] = Aqueous solubility of the compound in DMSO; assay type: physicochemical
MRC5 = experiment: Cytotoxicity against human MRC5 cells assessed as reduction in cell viability incubated for 4 hrs by CellTiter 96 Aqueous One Solution Reagent based assay; settings: MRC5, 4 h; procedure, shortened: as §2
Pseudomonas aeruginosa = experiment: Antibacterial activity against multidrug-resistant Pseudomonas aeruginosa 50692520 producing Verona integron encoded metallo beta-lactamse cultured in MHB medium assessed as reduction in bacterial growth incubated for 24 hrs by microdilution susceptibility test; assay type: functional; settings: Pseudomonas aeruginosa, 50692520, 24 h; procedure, shortened: as §1
Klebsiella pneumoniae [9] = experiment: Antibacterial activity against multidrug-resistant Klebsiella pneumoniae 50531633 producing New Delhi metallo-beta-lactamase-1 and oxcillinase-181 cultured in MHB medium assessed as reduction in bacterial growth incubated for 24 hrs by microdilution susceptibility test; assay type: functional; settings: Klebsiella pneumoniae, 50531633, 24 h; procedure, shortened: as §1
Klebsiella pneumoniae [10] = experiment: Antibacterial activity against multidrug-resistant Klebsiella pneumoniae K66-45 producing New Delhi metallo-beta-lactamase-1 cultured in MHB medium assessed as reduction in bacterial growth incubated for 24 hrs by microdilution susceptibility test; assay type: functional; settings: K66-45, 24 h; procedure, shortened: as §1
Staphylococcus aureus [11] = experiment: Antibacterial activity against multidrug-resistant Staphylococcus aureus 85/2082 cultured in MHB medium assessed as reduction in bacterial growth incubated for 24 hrs by microdilution susceptibility test; assay type: functional; settings: 85/2082, 24 h; procedure, shortened: as §1
Acinetobacter baumannii [12] = experiment: Antibacterial activity against multidrug-resistant Acinetobacter baumannii K44-35 producing oxcillinase-23 cultured in MHB medium assessed as reduction in bacterial growth incubated for 24 hrs by microdilution susceptibility test; assay type: functional; settings: K44-35, 24 h; procedure, shortened: as §1
Escherichia coli [13] = experiment: Antibacterial activity against multidrug-resistant Escherichia coli 50676002 producing New Delhi metallo-beta-lactamase-1 cultured in MHB medium assessed as reduction in bacterial growth incubated for 24 hrs by microdilution susceptibility test; assay type: functional; settings: Escherichia coli, 50676002, 24 h; procedure, shortened: as §1
[14] = Drug metabolism in Sprague-Dawley rat liver microsomes assessed as CYP450-mediated N-(2-aminoethyl)-2-(aminomethyl)-2-[(3,5-bis(trifluoromethyl)phenyl)methyl]-3-(4-hydroxy-3,5-bis(trifluoromethyl)phenyl)propanamide formation incubated up to 3 hrs in presence of NADPH regenerating system by RP-HPLC-MS analysis; assay type: ADME
Procedure, shortened: (§3)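 Substrate at 1 µL of 100 µM aqueous stock in 100 mM potassium phosphate, pH 7.4, with NADPH regenerating system. Pooled male Sprague–Dawley rat liver microsomes (20 mg/mL stock) added, then incubated at 37 °C. Sampled at 0–180 min and quenched with cold methanol containing propranolol internal standard. Analysed by RP-HPLC–HRMS in positive ESI mode. Metabolites confirmed by HCD MS2. Triplicate incubations.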

[15] = Drug metabolism in Sprague-Dawley rat liver microsomes assessed as CYP450-mediated 2-[[2-(aminomethyl)-3-[3,5-bis(trifluoromethyl)phenyl]-2-[[3,5-bis(trifluoromethyl)phenyl]methyl]propanoyl]amino]acetic acid formation incubated up to 3 hrs in presence of NADPH regenerating system by RP-HPLC-MS analysis; assay type: ADME; procedure, shortened: as §3
[16] = Drug metabolism in Sprague-Dawley rat liver microsomes assessed as CYP450-mediated 2-[[2-(aminomethyl)-3-(3,5-dibromophenyl)-2-[(3,5-dibromophenyl)methyl]propanoyl]amino]acetic acid formation incubated up to 3 hrs in presence of NADPH regenerating system by RP-HPLC-MS analysis; assay type: ADME; procedure, shortened: as §3
[17] = Drug metabolism in Sprague-Dawley rat liver microsomes assessed as CYP450-mediated 4-[2-(aminomethyl)-3-(3,5-dibromophenyl)-2-(4,5-dihydrooxazol-3-ium-2-yl)propyl]-2,6-dibromo-phenol formation incubated up to 3 hrs in presence of NADPH regenerating system by RP-HPLC-MS analysis; assay type: ADME; procedure, shortened: as §3
[18] = Drug metabolism in Sprague-Dawley rat liver microsomes assessed as CYP450-mediated N-(2-aminoethyl)-2-(aminomethyl)-2-[(3,5-dibromo-4-hydroxy-phenyl)methyl]-3-(3,5-dibromophenyl)propanamide formation incubated up to 3 hrs in presence of NADPH regenerating system by RP-HPLC-MS analysis; assay type: ADME; procedure, shortened: as §3

Structure (SMILES) | MIC (Staphylococcus aureus [1]) | MIC (Staphylococcus aureus [2]) | EC50 (HepG2) | MIC (Escherichia coli [3]) | MIC (Klebsiella pneumoniae [4]) | MIC (Staphylococcus aureus [5]) | MIC (Acinetobacter baumannii [6]) | MIC (Klebsiella pneumoniae [7]) | solubility [8] | EC50 (MRC5) | MIC (Pseudomonas aeruginosa) | MIC (Klebsiella pneumoniae [9]) | MIC (Klebsiella pneumoniae [10]) | MIC (Staphylococcus aureus [11]) | MIC (Acinetobacter baumannii [12]) | MIC (Escherichia coli [13]) | other results
NCCNC(=O)C(CN)(Cc1ccccc1C(F)(F)F)Cc1ccccc1C(F)(F)F | > 32 µg/mL | 32 µg/mL (≈ 71.5 µM) | 45 µg/mL (≈ 101 µM) | > 32 µg/mL | > 32 µg/mL | > 32 µg/mL | > 32 µg/mL | > 32 µg/mL | Soluble | 42 µg/mL (≈ 93.9 µM) | > 32 µg/mL | > 32 µg/mL | > 32 µg/mL | > 32 µg/mL | > 32 µg/mL | > 32 µg/mL | 
N#CC(Cc1cc(C(F)(F)F)cc(C(F)(F)F)c1)(Cc1cc(C(F)(F)F)cc(C(F)(F)F)c1)C(=O)NCCN | > 32 µg/mL | 16 µg/mL (≈ 27.6 µM) | 20 µg/mL (≈ 34.5 µM) | > 32 µg/mL | > 32 µg/mL | 16 µg/mL (≈ 27.6 µM) | > 32 µg/mL | > 32 µg/mL | Soluble | 12 µg/mL (≈ 20.7 µM) | > 32 µg/mL | > 32 µg/mL | > 32 µg/mL | 32 µg/mL (≈ 55.2 µM) | > 32 µg/mL | > 32 µg/mL | 
N=C(N)NCCNC(=O)C(CNC(=N)N)(Cc1ccc(F)c2ccccc12)Cc1ccc(F)c2ccccc12 | 4 µg/mL (≈ 7.52 µM) | 2 µg/mL (≈ 3.76 µM) |  | 32 µg/mL (≈ 60.2 µM) | > 32 µg/mL | 4 µg/mL (≈ 7.52 µM) | > 32 µg/mL | > 32 µg/mL |  |  | > 32 µg/mL | > 32 µg/mL | > 32 µg/mL | 4 µg/mL (≈ 7.52 µM) | > 32 µg/mL | 32 µg/mL (≈ 60.2 µM) | 
NCCNCC(CN)(Cc1ccc(F)c2ccccc12)Cc1ccc(F)c2ccccc12 | 4 µg/mL (≈ 9.23 µM) | 2 µg/mL (≈ 4.61 µM) | 12 µg/mL (≈ 27.7 µM) | 8 µg/mL (≈ 18.5 µM) | 8 µg/mL (≈ 18.5 µM) | 4 µg/mL (≈ 9.23 µM) | 16 µg/mL (≈ 36.9 µM) | 8 µg/mL (≈ 18.5 µM) |  | 9 µg/mL (≈ 20.8 µM) | 16 µg/mL (≈ 36.9 µM) | 4 µg/mL (≈ 9.23 µM) | 8 µg/mL (≈ 18.5 µM) | 4 µg/mL (≈ 9.23 µM) | 8 µg/mL (≈ 18.5 µM) | 8 µg/mL (≈ 18.5 µM) | 
NCCNC(=O)C(CN)(Cc1cc(C(F)(F)F)cc(C(F)(F)F)c1)Cc1cc(C(F)(F)F)cc(C(F)(F)F)c1 | 16 µg/mL (≈ 27.4 µM) | 4 µg/mL (≈ 6.86 µM) | 11 µg/mL (≈ 18.9 µM) | 8 µg/mL (≈ 13.7 µM) | 32 µg/mL (≈ 54.8 µM) | 16 µg/mL (≈ 27.4 µM) | 16 µg/mL (≈ 27.4 µM) | 16 µg/mL (≈ 27.4 µM) | Soluble | 11 µg/mL (≈ 18.9 µM) | > 32 µg/mL | 16 µg/mL (≈ 27.4 µM) | 32 µg/mL (≈ 54.8 µM) | 16 µg/mL (≈ 27.4 µM) | 16 µg/mL (≈ 27.4 µM) | 16 µg/mL (≈ 27.4 µM) | Drug metabolism [14]: Metabolite_Notdetected; Drug metabolism [15]: Metabolite_Notdetected
NCCNC(=O)C(CN)(Cc1cc(Br)cc(Br)c1)Cc1cc(Br)cc(Br)c1 | 8 µg/mL (≈ 12.8 µM) | 2 µg/mL (≈ 3.19 µM) | 13 µg/mL (≈ 20.7 µM) | 8 µg/mL (≈ 12.8 µM) | 16 µg/mL (≈ 25.5 µM) | 16 µg/mL (≈ 25.5 µM) | 16 µg/mL (≈ 25.5 µM) | 16 µg/mL (≈ 25.5 µM) | Soluble | 17 µg/mL (≈ 27.1 µM) | > 32 µg/mL | 16 µg/mL (≈ 25.5 µM) | 32 µg/mL (≈ 51 µM) | 8 µg/mL (≈ 12.8 µM) | 32 µg/mL (≈ 51 µM) | 16 µg/mL (≈ 25.5 µM) | Drug metabolism [16]: Metabolite_Notdetected; Drug metabolism [17]: Metabolite_Notdetected; Drug metabolism [18]: Metabolite_Notdetected
